pEC50, pIC50: −log10 of the molar value.
Assays:
[1] = biological target: T1, Human immunodeficiency virus type 1 reverse transcriptase (Human immunodeficiency virus 1, UniProt Q72547); assay: Inhibition of HIV1 recombinant reverse transcriptase associated catalytically active RNase H domain assessed as reduction in internal cleavage using HTS-1 RNA/DNA duplex substrate by fluorescence assay
[2] = biological target: T1, Human immunodeficiency virus type 1 reverse transcriptase; assay: Inhibition of HIV1 recombinant reverse transcriptase associated catalytically active RNase H domain assessed as reduction in RNA 5' end directed cleavage using HTS-3 RNA/DNA duplex substrate by fluorescence assay
[3] = biological target: Human immunodeficiency virus type 1 integrase (Human immunodeficiency virus 1, UniProt Q7ZJM1); assay: Inhibition of HIV integrase pre-incubated for 10 mins before DNA substrate addition
In short: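 Strand transfer assay: 1 μM HIV integrase in 10 mM HEPES pH 7.5, 10% glycerol, 10 mM MnCl2, 1 mM DTT, with compound at 0.13–100 μM final in duplicate, preincubated 10 min at 25 °C. Started with biotin/Cy5-labelled oligo duplex, run 30 min at 37 °C, stopped with EDTA. Mean ± SD from at least three experiments.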

[4] = biological target: T1, Human immunodeficiency virus type 1 reverse transcriptase; assay: Inhibition of HIV1 recombinant reverse transcriptase polymerase activity using [3H]TTP and poly(rA)-oligo(dT)16 substrate incubated for 20 mins by liquid scintillation spectrometry
In short: (§1)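 HIV RT (WT or NNRTI-resistant mutant, 10 nM) added to start reaction with 10 μM [3H]-TTP and 40 nM poly(rA)-oligo(dT)16 in 50 mM Tris-HCl pH 7.4, 60 mM KCl, 5 mM MgCl2; 20 min at 37 °C. Quenched with ice-cold 10% TCA/20 mM sodium pyrophosphate, glass-fiber filtered, washed with TCA and ethanol; incorporation counted by scintillation.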

[5] = Inhibition of Escherichia coli RNase H pre-incubated for 10 mins before HTS-1 RNA/DNA duplex substrate addition by fluorescence assay
In short: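 E. coli RNase H at 4 nM with 6 mM MgCl2 and inhibitor at 1, 7 or 30 μM (2% DMSO final) in 50 mM Tris pH 7.8, 50 mM NaCl. Preincubated 10 min at room temperature, then started with 100 nM HTS-1 (fluorescein/Dabcyl RNA/DNA duplex). IC50 taken at curve midpoint; duplicates, at least two independent experiments.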

[6] = biological target: T1, Human immunodeficiency virus type 1 reverse transcriptase; assay: Inhibition of HIV1 recombinant reverse transcriptase associated catalytically active RNase H domain assessed as reduction in DNA 3' end directed cleavage using HTS-2 RNA/DNA duplex substrate by fluorescence assay
[7] = biological target: Gag-Pol polyprotein (Moloney murine leukemia virus isolate Shinnick, UniProt P03355); assay: Inhibition of Moloney murine leukemia virus reverse transcriptase polymerase activity using Td100/Pd18 DNA-DNA substrate incubated for 30 mins by fluorescence assay
[8] = Inhibition of Moloney murine leukemia virus reverse transcriptase associated RNase H pre-incubated for 10 mins before HTS-1 RNA/DNA duplex substrate addition by fluorescence assay
In short: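 Preincubated 10 min at room temperature, then started with 100 nM HTS-1 duplex. IC50 at curve midpoint; duplicates, at least two experiments.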

[9] = Selectivity index, ratio of IC50 for HIV integrase to IC50 for HIV1 recombinant reverse transcriptase associated catalytically active RNase H-mediated domain internal cleavage activity
[10] = biological target: T1, Human immunodeficiency virus type 1 reverse transcriptase; assay: Inhibition of reconstituted HIV1 RNase H using RNA/DNA duplex substrate by fluorescence assay
[11] = test system: Human immunodeficiency virus; assay: Antiviral activity against HIV infected in human HeLa P4/R5 cells pre-incubated for 16 hrs before virus infection and measured 48 hrs post virus infection by fluorescence-based beta-galactosidase detection assay; type: functional, organism-based; settings: Human immunodeficiency virus 1, P4/R5
In short: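 P4R5 indicator cells (expressing CD4, CXCR4, CCR5 and an HIV LTR-driven β-galactosidase reporter) seeded at 5 × 10^3 per well in DMEM/10% FBS with puromycin (0.5 μg/mL). Drug added 16 h before HIV exposure, then 48 h further incubation. Single replication cycle; infection read by fluorescence-based β-galactosidase detection. Highest concentration tested 50 μM; values are averages of two determinations.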

[12] = Therapeutic index, ratio of CC50 for human HeLa P4/R5 cells to EC50 for HIV infected in human HeLa P4/R5 cells; type: cell-based; settings: read-out: Ratio CC50/EC50
[13] = Toxicity against human HeLa P4/R5 cells; type: cell-based
[14] = biological target: T2, Human immunodeficiency virus type 1 reverse transcriptase (Human immunodeficiency virus 1, UniProt Q72547, K103N/L100I); assay: Inhibition of HIV1 reverse transcriptase L100I/K103N mutant polymerase activity using [3H]TTP and poly(rA)-oligo(dT)16 substrate incubated for 20 mins by liquid scintillation spectrometry; in short: as §1
[15] = biological target: T2, Human immunodeficiency virus type 1 reverse transcriptase; assay: Inhibition of HIV1 reverse transcriptase L100I/K103N mutant associated RNase H domain activity assessed as reduction in internal cleavage using HTS-1 RNA/DNA duplex substrate by fluorescence assay
[16] = biological target: T2, Human immunodeficiency virus type 1 reverse transcriptase; assay: Inhibition of HIV1 reverse transcriptase L100I/K103N mutant associated RNase H domain activity assessed as reduction in reduction in DNA 3' end directed cleavage using HTS-2 RNA/DNA duplex substrate by fluorescence assay
[17] = biological target: T3, Human immunodeficiency virus type 1 reverse transcriptase (Human immunodeficiency virus 1, UniProt Q72547, Y181C); assay: Inhibition of HIV1 reverse transcriptase Y181C mutant polymerase activity using [3H]TTP and poly(rA)-oligo(dT)16 substrate incubated for 20 mins by liquid scintillation spectrometry; in short: as §1
[18] = biological target: T3, Human immunodeficiency virus type 1 reverse transcriptase; assay: Inhibition of HIV1 reverse transcriptase Y181C mutant associated RNase H domain activity assessed as reduction in internal cleavage using HTS-1 RNA/DNA duplex substrate by fluorescence assay
[19] = biological target: T3, Human immunodeficiency virus type 1 reverse transcriptase; assay: Inhibition of HIV1 reverse transcriptase Y181C mutant associated RNase H domain activity assessed as reduction in reduction in DNA 3' end directed cleavage using HTS-2 RNA/DNA duplex substrate by fluorescence assay

Human immunodeficiency virus type 1 integrase, sequence (Q7ZJM1 whole entry): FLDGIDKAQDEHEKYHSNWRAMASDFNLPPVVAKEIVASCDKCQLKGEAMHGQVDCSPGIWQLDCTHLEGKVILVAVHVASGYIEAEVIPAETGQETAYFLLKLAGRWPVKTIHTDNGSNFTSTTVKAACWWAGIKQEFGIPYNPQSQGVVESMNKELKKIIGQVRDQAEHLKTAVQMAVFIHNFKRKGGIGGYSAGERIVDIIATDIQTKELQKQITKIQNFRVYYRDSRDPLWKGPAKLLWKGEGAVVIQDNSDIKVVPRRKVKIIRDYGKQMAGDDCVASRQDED

| SMILES | pIC50 [1] | pIC50 [2] | pIC50 [3] | pIC50 [4] | pIC50 [5] | pIC50 [6] | pIC50 [7] | pIC50 [8] | Ratio IC50 [9] | pIC50 [10] | pEC50 [11] | selectivity ratio [12] | CC50 ([13]; HeLa P4/R5 cells) [µM] | CC50 ([13]; p4/r5) [µM] | pIC50 [14] | pIC50 [15] | pIC50 [16] | pIC50 [17] | pIC50 [18] | pIC50 [19] |
| --- | --- | --- | --- | --- | --- | --- | --- | --- | --- | --- | --- | --- | --- | --- | --- | --- | --- | --- | --- | --- |
| O=C1Cc2cc(Cc3ccccc3)ccc2C(=O)N1O | 5.89 | 5.96 | 5.42 | 5.77 | 5.19 | 5.85 | 5.49 | < 4.52 | 2.9 | 5.96 | – | – | – | – | – | – | – | – | – | – |
| O=C1Cc2cc(Cc3ccc(-c4cccs4)cc3)ccc2C(=O)N1O | 5.57 | 5.57 | < 4.00 | 5.82 | – | 5.70 | – | – | – | 6.15 | 4.89 | > 4 | > 50 | – | – | – | – | – | – | – |
| CS(=O)(=O)c1ccc(-c2ccc(Cc3ccc4c(c3)CC(=O)N(O)C4=O)cc2)cc1 | – | – | – | – | 5.14 | – | – | < 4.52 | – | – | – | – | – | – | – | – | – | – | – | – |
| O=C1Cc2cc(Cc3ccc(F)cc3)ccc2C(=O)N1O | 5.89 | 5.92 | 4.44 | 5.64 | – | 6.10 | – | – | 28 | 6.30 | 4.89 | > 4 | > 50 | – | – | – | – | – | – | – |
| O=C1Cc2cc(Cc3ccc(C(F)(F)F)cc3)ccc2C(=O)N1O | 5.82 | 5.70 | < 4.00 | – | – | 5.96 | – | < 4.52 | – | 5.92 | 5.21 | – | – | 50 | – | – | – | – | – | – |
| O=C1Cc2cc(Cc3ccc(-c4ccncc4)cc3)ccc2C(=O)N1O | – | – | – | – | 5.40 | – | – | < 4.52 | – | 6.10 | – | – | – | – | – | – | – | – | – | – |
| NC(=O)c1ccc(-c2ccc(Cc3ccc4c(c3)CC(=O)N(O)C4=O)cc2)cc1 | – | – | – | – | – | – | – | – | – | 5.82 | – | – | – | – | – | – | – | – | – | – |
| O=C1Cc2cc(Cc3ccc(-c4ccc(F)cc4)cc3)ccc2C(=O)N1O | 5.27 | 5.30 | < 4.00 | – | 5.54 | 5.31 | – | < 4.52 | – | 5.55 | 5.00 | – | – | – | – | – | – | – | – | – |
| O=C1Cc2cc(Cc3ccc(C4CC4)cc3)ccc2C(=O)N1O | 6.22 | 6.05 | 5.42 | – | – | 6.10 | – | < 4.52 | – | 6.05 | – | – | – | – | – | – | – | – | – | – |
| O=C1Cc2cc(Cc3ccc(-c4ccccc4)cc3)ccc2C(=O)N1O | 6.10 | 6.05 | < 4.00 | – | 5.47 | 6.22 | – | < 4.52 | – | 6.30 | 5.52 | – | – | 50 | – | – | – | – | – | – |
| COc1ccc(-c2ccc(Cc3ccc4c(c3)CC(=O)N(O)C4=O)cc2)cc1 | – | – | – | – | – | – | – | – | – | – | 5.00 | – | – | – | – | – | – | – | – | – |
| N#Cc1ccc(-c2ccc(Cc3ccc4c(c3)CC(=O)N(O)C4=O)cc2)cc1 | 6.05 | 6.05 | < 4.00 | – | 5.49 | 6.05 | – | < 4.52 | – | 6.30 | 4.89 | – | > 50 | – | – | – | – | – | – | – |
| O=C1Cc2cc(Cc3ccc(-c4ccc(F)cc4F)cc3)ccc2C(=O)N1O | 5.82 | 5.85 | < 4.00 | 5.70 | – | 6.05 | – | – | – | 6.15 | 4.89 | > 4 | > 50 | – | – | – | – | – | – | – |
| O=C1Cc2cc(Cc3ccc(Cl)cc3)ccc2C(=O)N1O | – | – | 5.36 | – | – | – | – | < 4.52 | – | – | – | – | – | – | – | – | – | – | – | – |
| COc1ccc(-c2ccc(Cc3ccc4c(c3)CC(=O)N(O)C4=O)cc2)cc1F | 5.66 | 5.92 | < 4.00 | 5.72 | – | 5.74 | – | – | – | 6.15 | 4.89 | > 4 | > 50 | – | – | – | – | – | – | – |
| NS(=O)(=O)c1ccc(-c2ccc(Cc3ccc4c(c3)CC(=O)N(O)C4=O)cc2)cc1 | 6.40 | 6.30 | 5.44 | 6.30 | 5.60 | 6.30 | 5.62 | < 4.52 | 9 | 6.40 | – | – | – | – | 6.70 | 6.40 | 6.52 | 6.52 | 6.70 | 6.52 |

Reference: ChEMBL document CHEMBL3414532 (J Med Chem, 2015)
